Source: ChEMBL document CHEMBL1147076, “Antitumor activity of MLN8054, an orally active small-molecule inhibitor of Aurora A kinase” (Proc Natl Acad Sci U S A, 2007)
Activity calls are given as the source filed them. The rule behind the calls is not given here.

Assays:
PC-3 [1] = assay: Induction of apoptosis in human PC3 cells assessed as PARP cleavage at 1 uM after 24 hrs by Western blot method; assay type: functional, cell-based
[2] = Inhibition of Abl kinase at 1 uM
[3] = biological target: Tyrosine-protein kinase JAK3 (Homo sapiens) (UniProt P52333); assay: Activity of human JAK3 kinase at 1 uM
[4] = biological target: Ephrin type-A receptor 7 (Homo sapiens) (UniProt Q15375); assay: Activity of human EphA7 kinase at 1 uM
Outline: (§1)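 Single-point kinase profiling: each kinase in a 226-kinase panel tested with compound at 1 μM and ATP at 10 μM in every assay, run by an external screening service.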

[5] = biological target: Serine/threonine-protein kinase BRSK1 (Homo sapiens) (UniProt Q8TDC3); assay: Activity of human BrSK1 kinase at 1 uM
[6] = biological target: Interleukin-1 receptor-associated kinase 4 (Homo sapiens) (UniProt Q9NWZ3); assay: Activity of human IRAK4 kinase at 1 uM
[7] = biological target: MAP kinase-activated protein kinase 5 (Homo sapiens) (UniProt Q8IW41); assay: Activity of human PRAK kinase at 1 uM
Outline: (§2)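 Single-point screen in a 226-kinase panel run by an outside service. Test compound at 1 μM with ATP at 10 μM in every assay. Other assay conditions are not given.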

[8] = biological target: Tyrosine-protein kinase Fes/Fps (Homo sapiens) (UniProt P07332); assay: Activity of human Fes kinase at 1 uM; outline: as §1
[9] = biological target: Tyrosine-protein kinase Yes (Homo sapiens) (UniProt P07947); assay: Activity of human Yes kinase at 1 uM
Outline: (§3)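 Single-concentration screen across a 226-kinase panel run by an outside provider; test compound at 1 μM with 10 μM ATP in every assay. Other conditions not detailed.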

[10] = biological target: ALK tyrosine kinase receptor (Homo sapiens) (UniProt Q9UM73); assay: Activity of human ALK kinase at 1 uM
[11] = biological target: Angiopoietin-1 receptor (Homo sapiens) (UniProt Q02763); assay: Activity of human Tie2 kinase at 1 uM; outline: as §2
[12] = biological target: Serine/threonine-protein kinase Nek7 (Homo sapiens) (UniProt Q8TDX7); assay: Activity of human NEK7 kinase at 1 uM; outline: as §2
[13] = biological target: Hepatocyte growth factor receptor (Homo sapiens) (UniProt P08581); assay: Activity of human Met kinase at 1 uM; outline: as §1
[14] = biological target: Tyrosine-protein kinase Lyn (Homo sapiens) (UniProt P07948); assay: Activity of human Lyn kinase at 1 uM; outline: as §1
[15] = biological target: Rho-associated protein kinase 2 (Rattus norvegicus) (UniProt Q62868); assay: Activity of rat ROCK2 kinase at 1 uM; outline: as §2
MCF7 = assay: Antiproliferative activity against human MCF7 cells after 96 hrs by BrdU cell proliferation ELISA; assay type: functional, cell-based; details: MCF7, 96 h
Outline: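 BrdU incorporation proliferation assay on cultured human tumor lines; IC50 values derived from growth inhibition.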

[16] = biological target: Serine/threonine-protein kinase 3 (Homo sapiens) (UniProt Q13188); assay: Activity of human MST2 kinase at 1 uM
[17] = biological target: cAMP-dependent protein kinase catalytic subunit PRKX (Homo sapiens) (UniProt P51817); assay: Activity of human PrKX kinase at 1 uM; outline: as §2
[18] = biological target: Tyrosine-protein kinase BTK (Homo sapiens) (UniProt Q06187); assay: Activity of human BTK kinase at 1 uM
[19] = biological target: Tyrosine-protein kinase Fgr (Homo sapiens) (UniProt P09769); assay: Activity of human FGR kinase at 1 uM; outline: as §1
[20] = biological target: Myosin light chain kinase, smooth muscle (Homo sapiens) (UniProt Q15746); assay: Activity of human MLCK kinase at 1 uM
[21] = biological target: Mitogen-activated protein kinase 14 (Homo sapiens) (UniProt Q16539); assay: Activity of human SAPK2a kinase at 1 uM; outline: as §3
[22] = biological target: Serine/threonine-protein kinase Nek6 (Homo sapiens) (UniProt Q9HC98); assay: Activity of human NEK6 kinase at 1 uM; outline: as §2
PC-3 [23] = assay: Cell cycle arrest in human PC3 cells by accumulation at G1 phase at 4 uM after 24 hrs by flow cytometry relative to control; assay type: functional
Outline: (§4)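 DNA content profiles by flow cytometry of PC-3 prostate tumor cells exposed to drug diluted in DMSO for 24 or 48 h. Phase distribution was compared with DMSO-treated control cells.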

[24] = biological target: Misshapen-like kinase 1 (Homo sapiens) (UniProt Q8N4C8); assay: Activity of human MINK kinase at 1 uM
[25] = biological target: Ephrin type-B receptor 3 (Homo sapiens) (UniProt P54753); assay: Activity of human EphB3 kinase at 1 uM
PC-3 [26] = assay: Cell cycle arrest in human PC3 cells by accumulation at G2/M phase at 1 uM after 48 hrs by flow cytometry relative to control; assay type: functional; outline: as §4
[27] = biological target: Serine/threonine-protein kinase PAK 6 (Homo sapiens) (UniProt Q9NQU5); assay: Activity of human PAK6 kinase at 1 uM; outline: as §2
[28] = biological target: Fibroblast growth factor receptor 4 (Homo sapiens) (UniProt P22455); assay: Activity of human FGFR4 kinase at 1 uM
[29] = biological target: Protein kinase C beta type (Homo sapiens) (UniProt P05771); assay: Activity of human PKC-beta-2 kinase at 1 uM; outline: as §2
[30] = Inhibition of PKA by radioactive flashplate assay
PC-3 [31] = assay: Increase in mitotis in human PC3 cells assessed as mitotic cell count after 24 hrs; assay type: functional
Outline: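 Cultured cells were exposed to drug for 24 h and stained with MPM2 (mitotic marker) and Hoechst. Cells were imaged on a high-content imaging system, and the percentage of Hoechst-stained cells positive for MPM2 was calculated.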

[32] = biological target: Ephrin type-A receptor 1 (Homo sapiens) (UniProt P21709); assay: Activity of human EphA1 kinase at 1 uM; outline: as §1
[33] = biological target: Serine/threonine-protein kinase NLK (Homo sapiens) (UniProt Q9UBE8); assay: Activity of human NLK kinase at 1 uM; outline: as §2
[34] = biological target: Calcium/calmodulin-dependent protein kinase type IV (Homo sapiens) (UniProt Q16566); assay: Activity of human CaMK4 kinase at 1 uM
[35] = biological target: Mitogen-activated protein kinase 1 (ERK2) (Mus musculus) (UniProt P63085); assay: Activity of mouse MAPK2 kinase at 1 uM
[36] = biological target: Vascular endothelial growth factor receptor 1 (Homo sapiens) (UniProt P17948); assay: Activity of human Flt1 kinase at 1 uM; outline: as §1
[37] = biological target: Serine/threonine-protein kinase Sgk1 (Homo sapiens) (UniProt O00141); assay: Activity of human SGK kinase at 1 uM; outline: as §2
[38] = biological target: Serine/threonine-protein kinase MARK1 (Homo sapiens) (UniProt Q9P0L2); assay: Activity of human MARK1 kinase at 1 uM; outline: as §1
[39] = biological target: Serine/threonine-protein kinase pim-2 (Homo sapiens) (UniProt Q9P1W9); assay: Activity of human Pim2 kinase at 1 uM; outline: as §2
[40] = biological target: Casein kinase I isoform gamma-3 (Homo sapiens) (UniProt Q9Y6M4); assay: Activity of human CK1gamma3 kinase at 1 uM; outline: as §1
[41] = biological target: G protein-coupled receptor kinase 5 (Homo sapiens) (UniProt P34947); assay: Activity of human GRK5 kinase at 1 uM; outline: as §1
Sequence of G protein-coupled receptor kinase 5 (Homo sapiens) (P34947 whole entry, looked up): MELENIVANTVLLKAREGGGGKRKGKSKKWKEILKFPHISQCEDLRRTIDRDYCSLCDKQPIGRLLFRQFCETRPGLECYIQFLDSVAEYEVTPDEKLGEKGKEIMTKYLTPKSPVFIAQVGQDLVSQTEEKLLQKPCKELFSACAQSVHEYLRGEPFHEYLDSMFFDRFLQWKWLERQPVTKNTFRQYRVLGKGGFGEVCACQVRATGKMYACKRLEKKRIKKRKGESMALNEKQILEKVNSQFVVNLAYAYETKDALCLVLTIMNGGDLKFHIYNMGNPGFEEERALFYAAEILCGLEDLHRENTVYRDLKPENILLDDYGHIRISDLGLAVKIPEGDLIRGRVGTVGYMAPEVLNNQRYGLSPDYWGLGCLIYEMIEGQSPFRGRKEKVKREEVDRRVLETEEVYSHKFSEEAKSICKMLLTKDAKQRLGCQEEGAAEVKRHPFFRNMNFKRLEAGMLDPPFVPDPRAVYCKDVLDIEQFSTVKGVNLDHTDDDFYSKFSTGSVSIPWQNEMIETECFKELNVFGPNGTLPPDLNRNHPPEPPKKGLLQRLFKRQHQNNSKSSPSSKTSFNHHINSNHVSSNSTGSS

Sequence of Casein kinase I isoform gamma-3 (Homo sapiens) (Q9Y6M4 whole entry, looked up, canonical isoform): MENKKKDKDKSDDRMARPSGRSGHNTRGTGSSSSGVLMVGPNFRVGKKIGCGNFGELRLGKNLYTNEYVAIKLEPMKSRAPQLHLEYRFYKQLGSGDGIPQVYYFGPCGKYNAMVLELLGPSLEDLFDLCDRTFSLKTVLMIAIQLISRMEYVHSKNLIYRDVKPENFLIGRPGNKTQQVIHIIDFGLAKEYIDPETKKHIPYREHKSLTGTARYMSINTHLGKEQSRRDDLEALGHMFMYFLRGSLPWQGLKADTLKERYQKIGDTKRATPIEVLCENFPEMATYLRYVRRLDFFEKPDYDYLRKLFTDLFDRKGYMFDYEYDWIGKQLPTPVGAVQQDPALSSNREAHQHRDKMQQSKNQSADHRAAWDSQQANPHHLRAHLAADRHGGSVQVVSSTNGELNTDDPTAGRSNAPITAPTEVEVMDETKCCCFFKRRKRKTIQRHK
Sequence of Ephrin type-A receptor 1 (Homo sapiens) (P21709 whole entry): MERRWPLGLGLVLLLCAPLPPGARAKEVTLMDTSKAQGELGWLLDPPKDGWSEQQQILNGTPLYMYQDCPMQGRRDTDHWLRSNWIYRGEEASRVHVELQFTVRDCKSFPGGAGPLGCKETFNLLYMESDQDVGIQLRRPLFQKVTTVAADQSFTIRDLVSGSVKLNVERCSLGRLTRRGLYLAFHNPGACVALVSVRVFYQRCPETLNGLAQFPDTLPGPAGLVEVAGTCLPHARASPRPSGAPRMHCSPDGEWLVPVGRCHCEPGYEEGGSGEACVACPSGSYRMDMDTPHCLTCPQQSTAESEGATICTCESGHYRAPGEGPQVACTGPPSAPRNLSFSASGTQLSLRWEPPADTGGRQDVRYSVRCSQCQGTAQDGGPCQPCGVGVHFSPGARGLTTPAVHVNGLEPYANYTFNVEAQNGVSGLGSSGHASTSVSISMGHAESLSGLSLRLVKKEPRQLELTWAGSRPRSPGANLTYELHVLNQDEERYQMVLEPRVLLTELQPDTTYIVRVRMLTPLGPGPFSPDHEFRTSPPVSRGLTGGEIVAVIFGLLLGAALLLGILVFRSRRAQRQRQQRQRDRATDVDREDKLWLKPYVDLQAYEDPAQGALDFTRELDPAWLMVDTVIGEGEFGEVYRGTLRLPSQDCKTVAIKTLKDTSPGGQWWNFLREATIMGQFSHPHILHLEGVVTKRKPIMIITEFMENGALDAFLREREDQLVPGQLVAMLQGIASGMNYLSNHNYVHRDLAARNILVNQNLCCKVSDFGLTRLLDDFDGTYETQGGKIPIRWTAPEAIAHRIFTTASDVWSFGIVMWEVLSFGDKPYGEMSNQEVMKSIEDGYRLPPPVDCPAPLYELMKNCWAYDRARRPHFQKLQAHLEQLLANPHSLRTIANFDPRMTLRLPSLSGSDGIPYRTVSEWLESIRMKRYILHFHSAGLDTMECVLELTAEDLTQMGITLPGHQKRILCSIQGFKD
Sequence of Myosin light chain kinase, smooth muscle (Homo sapiens) (Q15746 whole entry): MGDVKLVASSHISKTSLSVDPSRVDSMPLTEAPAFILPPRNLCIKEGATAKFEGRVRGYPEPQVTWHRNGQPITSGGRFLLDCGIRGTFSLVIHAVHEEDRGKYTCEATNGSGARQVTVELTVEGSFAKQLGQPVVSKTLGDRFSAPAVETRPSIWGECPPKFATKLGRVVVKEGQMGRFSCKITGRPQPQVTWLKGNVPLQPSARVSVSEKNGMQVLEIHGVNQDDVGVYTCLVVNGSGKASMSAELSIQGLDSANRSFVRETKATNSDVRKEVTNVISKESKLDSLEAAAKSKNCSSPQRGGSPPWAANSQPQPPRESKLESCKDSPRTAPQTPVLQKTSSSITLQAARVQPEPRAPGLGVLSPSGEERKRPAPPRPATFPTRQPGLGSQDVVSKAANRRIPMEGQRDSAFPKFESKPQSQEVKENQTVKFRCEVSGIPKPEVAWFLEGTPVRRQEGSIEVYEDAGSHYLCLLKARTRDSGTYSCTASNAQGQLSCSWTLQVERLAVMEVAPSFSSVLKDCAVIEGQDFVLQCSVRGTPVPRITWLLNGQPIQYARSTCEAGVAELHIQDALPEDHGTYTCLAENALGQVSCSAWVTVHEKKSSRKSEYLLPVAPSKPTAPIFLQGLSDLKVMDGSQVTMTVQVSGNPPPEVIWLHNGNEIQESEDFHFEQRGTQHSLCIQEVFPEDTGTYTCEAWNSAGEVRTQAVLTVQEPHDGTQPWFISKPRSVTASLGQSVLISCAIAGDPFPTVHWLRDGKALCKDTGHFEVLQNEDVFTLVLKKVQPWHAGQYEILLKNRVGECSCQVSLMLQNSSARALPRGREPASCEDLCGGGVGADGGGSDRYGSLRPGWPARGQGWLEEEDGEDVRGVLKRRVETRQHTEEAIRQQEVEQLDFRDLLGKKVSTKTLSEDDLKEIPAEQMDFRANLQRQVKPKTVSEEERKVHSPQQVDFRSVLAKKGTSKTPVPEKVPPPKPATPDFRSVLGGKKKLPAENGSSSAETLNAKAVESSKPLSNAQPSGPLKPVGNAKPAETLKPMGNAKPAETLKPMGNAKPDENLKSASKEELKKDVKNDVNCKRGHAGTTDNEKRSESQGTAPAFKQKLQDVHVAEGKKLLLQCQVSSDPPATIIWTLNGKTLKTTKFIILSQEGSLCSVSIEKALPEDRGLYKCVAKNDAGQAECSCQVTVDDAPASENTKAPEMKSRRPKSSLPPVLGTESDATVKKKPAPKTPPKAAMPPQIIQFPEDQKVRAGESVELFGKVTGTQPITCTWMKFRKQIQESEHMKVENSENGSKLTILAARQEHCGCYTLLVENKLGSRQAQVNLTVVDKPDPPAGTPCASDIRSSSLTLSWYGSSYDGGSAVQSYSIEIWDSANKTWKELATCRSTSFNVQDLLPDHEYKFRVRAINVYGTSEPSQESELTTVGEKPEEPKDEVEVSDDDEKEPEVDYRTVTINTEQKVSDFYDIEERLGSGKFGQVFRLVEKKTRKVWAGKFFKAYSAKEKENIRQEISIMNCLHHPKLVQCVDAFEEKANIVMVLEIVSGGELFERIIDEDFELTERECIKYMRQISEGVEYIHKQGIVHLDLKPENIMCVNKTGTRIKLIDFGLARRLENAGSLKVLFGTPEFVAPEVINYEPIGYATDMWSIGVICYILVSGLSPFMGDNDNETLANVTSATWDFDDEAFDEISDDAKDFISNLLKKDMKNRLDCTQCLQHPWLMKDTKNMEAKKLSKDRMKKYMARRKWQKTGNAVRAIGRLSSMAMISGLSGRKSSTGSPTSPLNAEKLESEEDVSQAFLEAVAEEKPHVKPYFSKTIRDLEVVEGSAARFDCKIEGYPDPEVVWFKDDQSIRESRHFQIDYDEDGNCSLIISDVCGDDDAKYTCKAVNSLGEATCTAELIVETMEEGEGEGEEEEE
Sequence of Tyrosine-protein kinase JAK3 (Homo sapiens) (P52333 whole entry): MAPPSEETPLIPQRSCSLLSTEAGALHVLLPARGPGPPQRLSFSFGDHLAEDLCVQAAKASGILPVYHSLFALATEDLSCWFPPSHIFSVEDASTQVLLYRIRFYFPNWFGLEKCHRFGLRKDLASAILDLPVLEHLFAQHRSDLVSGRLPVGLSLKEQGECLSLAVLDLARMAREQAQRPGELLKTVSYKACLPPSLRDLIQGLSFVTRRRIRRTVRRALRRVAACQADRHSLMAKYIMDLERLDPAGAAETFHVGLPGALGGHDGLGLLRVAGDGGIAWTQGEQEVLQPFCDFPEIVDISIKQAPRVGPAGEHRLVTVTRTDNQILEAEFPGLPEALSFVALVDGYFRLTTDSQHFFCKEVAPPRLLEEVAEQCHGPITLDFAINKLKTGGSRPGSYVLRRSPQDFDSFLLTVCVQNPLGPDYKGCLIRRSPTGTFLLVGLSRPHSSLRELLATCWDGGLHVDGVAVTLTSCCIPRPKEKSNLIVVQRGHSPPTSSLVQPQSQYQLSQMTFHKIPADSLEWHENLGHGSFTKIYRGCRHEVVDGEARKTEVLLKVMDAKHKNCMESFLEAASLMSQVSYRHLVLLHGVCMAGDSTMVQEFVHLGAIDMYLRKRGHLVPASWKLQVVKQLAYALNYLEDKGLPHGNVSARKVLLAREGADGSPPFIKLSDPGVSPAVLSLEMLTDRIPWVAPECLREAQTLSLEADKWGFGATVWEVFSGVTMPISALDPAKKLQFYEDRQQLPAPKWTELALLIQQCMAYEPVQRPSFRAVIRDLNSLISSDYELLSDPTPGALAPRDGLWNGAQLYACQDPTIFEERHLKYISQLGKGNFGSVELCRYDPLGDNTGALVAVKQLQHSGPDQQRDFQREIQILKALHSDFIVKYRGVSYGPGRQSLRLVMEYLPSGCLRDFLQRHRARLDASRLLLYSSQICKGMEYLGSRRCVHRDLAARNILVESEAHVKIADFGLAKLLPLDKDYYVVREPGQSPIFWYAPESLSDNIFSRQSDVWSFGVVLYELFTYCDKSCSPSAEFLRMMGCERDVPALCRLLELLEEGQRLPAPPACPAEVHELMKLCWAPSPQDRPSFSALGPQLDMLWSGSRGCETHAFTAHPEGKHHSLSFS

O=C(O)c1ccc(Nc2ncc3c(n2)-c2ccc(Cl)cc2C(c2c(F)cccc2F)=NC3)cc1 [MLN-8054]
Activity (PC-3 [1]): Active | inhibition [2]: 76% | Activity [3]: 100% | Activity [4]: 67% | Activity [5]: 92% | Activity [6]: 97% | Activity [7]: 110% | Activity [8]: 133% | Activity [9]: 20% | Activity [10]: 95% | Activity [11]: 51% | Activity [12]: 99% | Activity [13]: 140% | Activity [14]: 46% | Activity [15]: 92% | IC50 (MCF7): 0.67 µM | Activity [16]: 100% | Activity [17]: 99% | Activity [18]: 90% | Activity [19]: 36% | Activity [20]: 95% | Activity [21]: 105% | Activity [22]: 92% | Activity (PC-3 [23]): 23% | Activity [24]: 104% | Activity [25]: 95% | Activity (PC-3 [26]): 59.8% | Activity [27]: 108% | Activity [28]: 115% | Activity [29]: 100% | IC50 [30]: 19 µM | Activity (PC-3 [31]): 12% | Activity [32]: 29% | Activity [33]: 104% | Activity [34]: 104% | Activity [35]: 105% | Activity [36]: 65% | Activity [37]: 99% | Activity [38]: 106% | Activity [39]: 101% | Activity [40]: 113% | Activity [41]: 109%
